Experimental data reported in ChEMBL document CHEMBL3797186, “Single Residue Substitutions That Confer Voltage-Gated Sodium Ion Channel Subtype Selectivity in the NaV1.7 Inhibitory Peptide GpTx-1” (J Med Chem, 2016).
Positions of bridges follow the written chain, without caps; N, C: chain ends. Non-standard residues stand in square brackets, D forms with d. Residues, ends and D or L forms follow the SMILES beside them. 1Nal = N[C@@H](Cc1cccc2ccccc12)C(=O)O

How the values were obtained:
[1] = biological target: Sodium channel protein type 9 subunit alpha (Homo sapiens, UniProt Q15858); assay: Inhibition of human Nav1.7 expressed in HEK293 cells assessed as inward peak current by ion-works quattro patch clamp electrophysiology method; assay type: cell-based
Chain of Sodium channel protein type 9 subunit alpha (Q15858 whole entry): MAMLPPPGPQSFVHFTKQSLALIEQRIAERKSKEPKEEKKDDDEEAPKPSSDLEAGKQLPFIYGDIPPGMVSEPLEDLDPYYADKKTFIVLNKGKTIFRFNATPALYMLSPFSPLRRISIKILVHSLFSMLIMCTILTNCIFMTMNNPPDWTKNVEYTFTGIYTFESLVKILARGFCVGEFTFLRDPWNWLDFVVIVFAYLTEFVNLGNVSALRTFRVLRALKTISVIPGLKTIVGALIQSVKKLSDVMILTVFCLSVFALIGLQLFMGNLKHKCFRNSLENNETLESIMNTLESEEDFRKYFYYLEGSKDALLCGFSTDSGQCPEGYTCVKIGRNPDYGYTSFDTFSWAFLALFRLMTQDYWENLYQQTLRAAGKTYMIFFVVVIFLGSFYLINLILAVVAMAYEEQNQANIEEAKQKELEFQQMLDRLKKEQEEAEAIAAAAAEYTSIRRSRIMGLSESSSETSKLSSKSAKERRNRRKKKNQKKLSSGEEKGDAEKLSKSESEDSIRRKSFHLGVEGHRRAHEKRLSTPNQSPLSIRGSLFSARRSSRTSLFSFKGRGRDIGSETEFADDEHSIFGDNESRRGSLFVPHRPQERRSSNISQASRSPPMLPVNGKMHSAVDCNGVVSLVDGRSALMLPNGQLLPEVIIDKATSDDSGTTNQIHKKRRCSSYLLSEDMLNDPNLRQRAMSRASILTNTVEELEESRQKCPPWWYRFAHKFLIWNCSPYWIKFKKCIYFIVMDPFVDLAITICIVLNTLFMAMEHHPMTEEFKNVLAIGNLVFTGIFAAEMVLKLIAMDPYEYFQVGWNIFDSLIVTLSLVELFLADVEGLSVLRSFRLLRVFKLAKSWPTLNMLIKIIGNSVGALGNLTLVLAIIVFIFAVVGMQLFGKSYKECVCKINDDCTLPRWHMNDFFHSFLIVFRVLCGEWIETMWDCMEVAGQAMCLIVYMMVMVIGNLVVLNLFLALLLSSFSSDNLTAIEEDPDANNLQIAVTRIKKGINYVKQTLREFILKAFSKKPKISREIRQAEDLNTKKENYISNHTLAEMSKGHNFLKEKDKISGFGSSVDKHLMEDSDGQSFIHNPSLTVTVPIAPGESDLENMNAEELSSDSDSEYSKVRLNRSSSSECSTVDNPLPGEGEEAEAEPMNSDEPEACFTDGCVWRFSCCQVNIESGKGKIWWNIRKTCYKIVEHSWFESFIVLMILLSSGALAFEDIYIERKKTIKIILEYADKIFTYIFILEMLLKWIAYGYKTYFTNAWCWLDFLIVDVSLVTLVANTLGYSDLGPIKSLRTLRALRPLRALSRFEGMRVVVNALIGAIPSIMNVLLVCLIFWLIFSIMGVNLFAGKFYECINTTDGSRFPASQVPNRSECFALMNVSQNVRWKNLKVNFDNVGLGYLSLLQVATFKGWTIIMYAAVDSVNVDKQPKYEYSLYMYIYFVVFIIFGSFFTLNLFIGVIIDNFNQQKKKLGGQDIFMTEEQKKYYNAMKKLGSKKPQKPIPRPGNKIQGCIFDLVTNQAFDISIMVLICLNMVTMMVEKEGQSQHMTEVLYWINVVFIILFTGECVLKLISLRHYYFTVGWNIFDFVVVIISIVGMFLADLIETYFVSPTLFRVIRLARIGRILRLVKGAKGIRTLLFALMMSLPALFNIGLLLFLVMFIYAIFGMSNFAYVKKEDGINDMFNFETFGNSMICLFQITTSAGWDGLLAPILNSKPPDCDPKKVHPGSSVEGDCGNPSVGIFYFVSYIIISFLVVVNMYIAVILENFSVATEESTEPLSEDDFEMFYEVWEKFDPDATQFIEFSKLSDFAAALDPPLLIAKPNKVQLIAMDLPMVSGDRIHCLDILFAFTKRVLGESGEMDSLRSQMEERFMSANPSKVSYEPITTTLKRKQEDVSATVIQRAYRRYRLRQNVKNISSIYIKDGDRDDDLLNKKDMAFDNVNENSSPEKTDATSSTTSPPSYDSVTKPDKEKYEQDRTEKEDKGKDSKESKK

[2] = biological target: Sodium channel protein type 5 subunit alpha (Homo sapiens, UniProt Q14524); assay: Inhibition of human Nav1.5 expressed in HEK293 cells assessed as inward peak current by ion-works quattro patch clamp electrophysiology method; assay type: cell-based
Chain of Sodium channel protein type 5 subunit alpha (Q14524 whole entry): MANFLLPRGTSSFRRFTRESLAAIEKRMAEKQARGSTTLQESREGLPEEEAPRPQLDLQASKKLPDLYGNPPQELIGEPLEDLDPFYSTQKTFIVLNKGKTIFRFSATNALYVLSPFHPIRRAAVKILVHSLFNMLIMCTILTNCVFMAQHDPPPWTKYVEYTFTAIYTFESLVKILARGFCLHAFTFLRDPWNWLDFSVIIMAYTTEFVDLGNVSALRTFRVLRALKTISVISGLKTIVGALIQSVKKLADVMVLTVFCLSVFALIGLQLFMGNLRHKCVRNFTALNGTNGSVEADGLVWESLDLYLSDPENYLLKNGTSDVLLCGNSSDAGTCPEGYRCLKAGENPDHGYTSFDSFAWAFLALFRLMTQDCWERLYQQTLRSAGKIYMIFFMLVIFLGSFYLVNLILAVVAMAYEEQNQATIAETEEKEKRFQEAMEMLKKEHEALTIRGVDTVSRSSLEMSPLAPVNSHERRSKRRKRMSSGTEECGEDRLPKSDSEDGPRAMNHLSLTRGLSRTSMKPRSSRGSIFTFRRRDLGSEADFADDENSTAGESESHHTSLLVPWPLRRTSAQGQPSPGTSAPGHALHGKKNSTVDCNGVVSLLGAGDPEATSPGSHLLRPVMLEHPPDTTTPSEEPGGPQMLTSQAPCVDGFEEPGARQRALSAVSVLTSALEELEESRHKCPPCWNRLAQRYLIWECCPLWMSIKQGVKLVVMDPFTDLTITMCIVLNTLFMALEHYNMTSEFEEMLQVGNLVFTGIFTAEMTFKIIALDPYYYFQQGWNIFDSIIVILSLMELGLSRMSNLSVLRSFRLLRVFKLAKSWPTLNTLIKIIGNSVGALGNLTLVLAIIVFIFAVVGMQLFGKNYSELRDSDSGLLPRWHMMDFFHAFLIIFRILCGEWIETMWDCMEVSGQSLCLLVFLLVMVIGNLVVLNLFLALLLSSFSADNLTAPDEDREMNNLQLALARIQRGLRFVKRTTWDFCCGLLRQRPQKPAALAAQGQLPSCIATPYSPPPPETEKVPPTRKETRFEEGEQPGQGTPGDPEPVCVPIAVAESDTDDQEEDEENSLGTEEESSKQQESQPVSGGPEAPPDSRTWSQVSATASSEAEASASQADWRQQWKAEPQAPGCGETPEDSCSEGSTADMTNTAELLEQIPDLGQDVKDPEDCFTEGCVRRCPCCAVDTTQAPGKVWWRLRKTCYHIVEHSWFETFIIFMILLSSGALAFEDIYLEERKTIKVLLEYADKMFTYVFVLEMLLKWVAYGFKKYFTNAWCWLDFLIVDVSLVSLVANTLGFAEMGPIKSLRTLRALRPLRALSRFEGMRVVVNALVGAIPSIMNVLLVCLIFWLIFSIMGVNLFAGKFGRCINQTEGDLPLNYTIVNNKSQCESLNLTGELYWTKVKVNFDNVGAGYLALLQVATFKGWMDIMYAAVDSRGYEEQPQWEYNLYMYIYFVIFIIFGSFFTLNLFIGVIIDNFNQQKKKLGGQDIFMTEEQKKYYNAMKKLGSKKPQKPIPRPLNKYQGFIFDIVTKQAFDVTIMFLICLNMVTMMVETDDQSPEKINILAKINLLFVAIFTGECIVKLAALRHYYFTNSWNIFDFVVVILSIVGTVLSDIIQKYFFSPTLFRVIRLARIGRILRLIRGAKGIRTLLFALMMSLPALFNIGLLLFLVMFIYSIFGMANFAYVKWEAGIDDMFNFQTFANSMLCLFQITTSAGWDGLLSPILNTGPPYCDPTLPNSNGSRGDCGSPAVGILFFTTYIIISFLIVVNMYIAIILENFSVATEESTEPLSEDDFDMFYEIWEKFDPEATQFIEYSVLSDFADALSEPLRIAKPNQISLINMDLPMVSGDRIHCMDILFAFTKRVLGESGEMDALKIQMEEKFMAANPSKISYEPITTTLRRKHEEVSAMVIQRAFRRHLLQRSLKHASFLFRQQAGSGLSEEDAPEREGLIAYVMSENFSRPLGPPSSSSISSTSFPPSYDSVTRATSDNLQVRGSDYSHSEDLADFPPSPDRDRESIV
In short: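 Stable HEK293 line expressing human NaV1.5, recorded by population patch clamp on the IonWorks Quattro.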

Structure (SMILES) | IC50 [1] | IC50 [2]
CC[C@H](C)[C@@H]1NC(=O)[C@@H]2CSSC[C@@H]3NC(=O)[C@H](C(C)C)NC(=O)[C@H](Cc4cccc5ccccc45)NC(=O)[C@H](CC(N)=O)NC(=O)[C@@H]4CCCN4C(=O)[C@H](CCCNC(=N)N)NC(=O)[C@H](CSSC[C@H](NC(=O)[C@@H](N)CC(=O)O)C(=O)N[C@@H](CC(C)C)C(=O)NCC(=O)N[C@@H](Cc4ccccc4)C(=O)N[C@@H](CCSC)C(=O)N[C@@H](CCCNC(=N)N)C(=O)N[C@@H](CCCCN)C(=O)N2)NC(=O)[C@H](CSSC[C@@H](C(=O)N[C@@H](CCCCN)C(=O)N[C@@H](Cc2ccc(O)cc2)C(=O)N[C@H](C(=O)N[C@@H](Cc2ccccc2)C(N)=O)C(C)C)NC(=O)[C@H](Cc2c[nH]c4ccccc24)NC(=O)[C@H](CCCCN)NC(=O)[C@H](Cc2c[nH]cn2)NC(=O)[C@H]([C@@H](C)O)NC(=O)[C@H](CCCNC(=N)N)NC(=O)[C@H](CO)NC3=O)NC(=O)[C@H](CCCCN)NC(=O)[C@H](CC(=O)O)NC(=O)[C@H](CC(N)=O)NC(=O)[C@H](CC(=O)O)NC(=O)[C@@H]2CCCN2C1=O (H-DCLGFMRKCIPDNDKCCRPN[1Nal]VCSRTHKWCKYVF-NH2; disulfide 2-17, 9-23, 16-30) | 90 nM | > 5 µM
CC[C@H](C)[C@@H]1NC(=O)[C@@H]2CSSC[C@@H]3NC(=O)[C@H](C(C)C)NC(=O)[C@H](CC(C)C)NC(=O)[C@H](CC(N)=O)NC(=O)[C@@H]4CCCN4C(=O)[C@H](CCCNC(=N)N)NC(=O)[C@H](CSSC[C@H](NC(=O)[C@@H](N)CC(=O)O)C(=O)N[C@@H](CC(C)C)C(=O)NCC(=O)N[C@@H](Cc4ccccc4)C(=O)N[C@@H](CCSC)C(=O)N[C@@H](CCCNC(=N)N)C(=O)N[C@@H](CCCCN)C(=O)N2)NC(=O)[C@H](CSSC[C@@H](C(=O)N[C@@H](CCCCN)C(=O)N[C@@H](Cc2ccc(O)cc2)C(=O)N[C@H](C(=O)N[C@@H](Cc2ccccc2)C(N)=O)C(C)C)NC(=O)[C@H](Cc2c[nH]c4ccccc24)NC(=O)[C@H](CCCCN)NC(=O)[C@H](Cc2cnc[nH]2)NC(=O)[C@H]([C@@H](C)O)NC(=O)[C@H](CCCNC(=N)N)NC(=O)[C@H](CCC(=O)O)NC3=O)NC(=O)[C@H](CCCCN)NC(=O)[C@H](CC(=O)O)NC(=O)[C@H](CC(N)=O)NC(=O)[C@H](CC(=O)O)NC(=O)[C@@H]2CCCN2C1=O (H-DCLGFMRKCIPDNDKCCRPNLVCERTHKWCKYVF-NH2; disulfide 2-17, 9-23, 16-30) | > 5000 nM | > 5 µM
CC[C@H](C)[C@@H]1NC(=O)[C@@H]2CSSC[C@@H]3NC(=O)[C@H](CCCCN)NC(=O)[C@H](CC(C)C)NC(=O)[C@H](CC(N)=O)NC(=O)[C@@H]4CCCN4C(=O)[C@H](CCCNC(=N)N)NC(=O)[C@H](CSSC[C@H](NC(=O)[C@@H](N)CC(=O)O)C(=O)N[C@@H](CC(C)C)C(=O)NCC(=O)N[C@@H](Cc4ccccc4)C(=O)N[C@@H](CCSC)C(=O)N[C@@H](CCCNC(=N)N)C(=O)N[C@@H](CCCCN)C(=O)N2)NC(=O)[C@H](CSSC[C@@H](C(=O)N[C@@H](CCCCN)C(=O)N[C@@H](Cc2ccc(O)cc2)C(=O)N[C@H](C(=O)N[C@@H](Cc2ccccc2)C(N)=O)C(C)C)NC(=O)[C@H](Cc2c[nH]c4ccccc24)NC(=O)[C@H](CCCCN)NC(=O)[C@H](Cc2cnc[nH]2)NC(=O)[C@H]([C@@H](C)O)NC(=O)[C@H](CCCNC(=N)N)NC(=O)[C@H](CO)NC3=O)NC(=O)[C@H](CCCCN)NC(=O)[C@H](CC(=O)O)NC(=O)[C@H](CC(N)=O)NC(=O)[C@H](CC(=O)O)NC(=O)[C@@H]2CCCN2C1=O (H-DCLGFMRKCIPDNDKCCRPNLKCSRTHKWCKYVF-NH2; disulfide 2-17, 9-23, 16-30) | 200 nM | > 5 µM
